PLC-beta3 inh – human PLC-beta3 inhibitors, primary screen, biochemical, fluorescence. actives 0.18% (n = 370,000). Purified PLC-beta3, fluorogenic substrate. AID 720704, 2013. inhibition, % at 12.2 µM; in the data active = inhibition above about 11%;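 note: 0% = median of compound wells on plate and 100% = full blocker control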
KLK7 zymogen act – proKLK7 zymogen activators, primary screen, biochemical, fluorescence intensity; Kallikrein-7 (Homo sapiens), P49862; purified proKLK7, EDANS-DABCYL substrate fluorescence; 100% is mature enzyme control, 0% vehicle; activation, % at 7 µM; actives 0.9% (n = 370,000); AID 652039, 2013;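 active = activation above the mean of all tested compounds plus 3 SD, computed per campaign excluding outliers beyond control limits, cut at about 13% in these data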
DDE Tn7 FP inh – inhibitors of Tn7 peptide binding to fibrin DD(E), primary screen, biochemical, fluorescence polarization, human fibrin, Tn7 probe; actives 0.13% (n = 370,000); inhibition, % at 8.3 µM; AID 720508, 2013; Fibrinogen beta chain (Homo sapiens), P02675; FP displacement of FITC-Tn7 peptide from fibrin DD(E); 0% = median of compound wells per plate;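 active = inhibition above the mean of compounds falling within the control limits plus 3 SD of them, cut at about 14% in these data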;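 note: 0% = plate median of compound wells and 100% = 10 µM Aha-Tn7 peptide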
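Assay system: Human clot-derived fibrin DD(E) complex | Buffer or medium: Tris/NaCl/CaCl2 buffer, pH 7.8 | Repeats: One replicate per compound | Benchmarks: Aha-Tn7 high control | Measure: % inhibition scaled between sample-field median and high-control FP | Schedule: 10 min plus 3 h, room temperature | Signal: Fluorescence polarization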
DDE Tn6 FP inh – inhibitors of Tn6 peptide binding to fibrin DD(E), primary screen, biochemical, fluorescence polarization, human fibrin, Tn6 probe; Fibrinogen beta chain (Homo sapiens), P02675; Fibrin DD(E) TRITC-Tn6 fluorescence polarization displacement; inhibition, % at 8.3 µM; actives 0.21% (n = 370,000);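 active = inhibition above a per-campaign cutoff: mean of compounds within control limits plus 3 SD, cut at about 15% in these data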;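 note: 0% = median of all compound wells on the plate and 100% = blocking peptide control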
NRP1-CendR mod – modulators of CendR peptide binding to NRP-1, primary screen, biochemical, fluorescence polarization, uHTS. Neuropilin-1 (Homo sapiens), O14786. FAM-RPARPAR peptide binding to NRP-1. inhibition, % at 25 µM. actives 0.85% (n = 360,000). AID 602438, 2012;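 active = inhibition or corrected inhibition above about 18%, plus a signal ratio from 0.5 to 1.5, limit read from the data, passing the limit was not always enough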
Target sequence (O14786 whole entry, looked up): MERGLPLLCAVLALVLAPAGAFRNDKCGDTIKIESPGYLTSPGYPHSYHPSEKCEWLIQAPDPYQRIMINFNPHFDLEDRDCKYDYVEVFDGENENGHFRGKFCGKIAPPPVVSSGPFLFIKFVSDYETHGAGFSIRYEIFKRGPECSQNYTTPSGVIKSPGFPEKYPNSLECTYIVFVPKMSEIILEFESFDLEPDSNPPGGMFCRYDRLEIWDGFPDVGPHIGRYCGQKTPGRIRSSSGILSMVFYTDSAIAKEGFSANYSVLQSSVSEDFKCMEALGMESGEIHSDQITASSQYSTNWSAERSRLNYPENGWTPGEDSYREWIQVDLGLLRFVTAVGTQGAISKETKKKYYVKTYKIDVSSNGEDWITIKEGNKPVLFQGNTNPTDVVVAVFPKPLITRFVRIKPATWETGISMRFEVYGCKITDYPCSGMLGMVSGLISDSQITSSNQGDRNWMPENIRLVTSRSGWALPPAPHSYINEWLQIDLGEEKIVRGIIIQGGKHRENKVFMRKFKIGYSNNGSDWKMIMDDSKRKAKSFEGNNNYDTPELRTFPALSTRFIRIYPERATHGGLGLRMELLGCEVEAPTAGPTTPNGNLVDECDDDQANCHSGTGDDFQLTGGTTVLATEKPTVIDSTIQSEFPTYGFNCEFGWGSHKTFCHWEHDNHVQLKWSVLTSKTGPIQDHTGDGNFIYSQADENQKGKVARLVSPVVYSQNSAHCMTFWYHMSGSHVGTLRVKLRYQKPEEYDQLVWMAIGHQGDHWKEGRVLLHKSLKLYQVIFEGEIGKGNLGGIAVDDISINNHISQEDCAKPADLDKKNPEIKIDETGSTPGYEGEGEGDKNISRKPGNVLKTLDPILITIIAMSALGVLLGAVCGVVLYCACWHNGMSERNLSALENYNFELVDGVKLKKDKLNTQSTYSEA
PLCg1 inh – PLC-gamma1 enzyme inhibitors, primary screen, biochemical, fluorescence, purified enzyme; 1-phosphatidylinositol 4,5-bisphosphate phosphodiesterase gamma-1 (Homo sapiens), P19174; fluorogenic substrate; inhibition, % at 12.2 µM; actives 0.84% (n = 370,000); AID 720700, 2013; in the data active = inhibition above about 9.5%
* hit, by the source's call; i = inactive; · = not tested or not shown. A selection: hits, their analogues and other compounds. The true share with any hit is near 3%.

SMILES	PLC-beta3 inh	KLK7 zymogen act	DDE Tn7 FP inh	DDE Tn6 FP inh	NRP1-CendR mod	PLCg1 inh
COCc1nnc(NC(=O)c2cccc(NC(=O)C(C)C)c2)s1	-6.5	-0.1	3.7	2.3	-9.4	0.9
Cc1c(Br)cc(-c2nnco2)cc1Br	-3.1	0.7	0.0	-1.3	20.8*	-2.2
CN1c2ccc(C#CC3CC3)cc2[C@@H]2[C@@H](CCN2C(=O)C2CCOCC2)[C@H]1CO	-54.2	0.1	-6.3	1.3	·	-39.8
COc1cc(CC(=O)OCC(=O)N2C(C)CCCC2C)cc(OC)c1OC (stereo unspecified)	-10.2	-0.1	-0.2	0.5	25.6*	8.9
COC(=O)C1CN(Cc2cn(CCOC(C)=O)nn2)CCS(=O)(=O)N1Cc1ccc(OC)cc1 (stereo unspecified)	4.0	0.2	-7.1	1.3	·	4.5
NC(=O)COc1ncn(-c2ccccc2)n1	-0.4	0.0	0.5	-1.4	28.6*	-3.5
O=c1ccc2cc3c([nH]c4ccc(Br)cc43)oc-2c1O	-9.8	5.0	-15.4	-17.6	-291.0	10.0*
CCOC(=O)C1=C(C)N(C)C(=O)NC1c1cc2c(cc1Br)OCO2 (stereo unspecified)	-1.1	0.1	1.1	-3.1	21.2*	1.2
CCOC(=O)[C@]12CCCC=C1N(CCC1=CCCCC1)C(=O)[C@H](CC(=O)NCC13CC4CC(CC(C4)C1)C3)C2	0.7	-0.5	1.1	-6.5	21.9*	1.6
C=CCOc1c2ccc(C(=O)NCc3ccc(OC)cc3)cc2nn1C	i	8.9	-6.2	1.6	-7.0	-366.7
COc1ccc(-c2cc(C(=O)NCC3CCCO3)c3ccccc3n2)cc1 (stereo unspecified)	i	10.2	-2.9	1.6	4.4	i
COc1ccc(C(=O)c2coc3c2C(=O)C(=O)c2ccccc2-3)cc1	-5.0	0.7	-4.1	-5.9	25.2*	5.1
CCCOc1ccc(-c2cc(C(C)=O)c3n(c2=O)CCC3)cc1	-19.0	-0.1	1.3	-3.4	·	-9.8
COc1ccc(-n2cc(COC(=O)NCCc3ccccc3)nn2)cc1	-1.4	-0.3	-2.4	1.5	·	-1.9
Cc1cc(C)c(C#N)c(SCC(=O)C(C)(C)C)n1	-0.5	1.4	-3.0	-2.9	-6.5	-0.1
CCCCOc1ccc(/C=c2\sc3ncnn3c2=O)cc1	-0.9	-0.2	-1.4	-1.2	20.3*	-1.5
COC(=O)c1cc(-c2ccc(F)c(Cl)c2)c(=O)n2c1CCC2	-6.7	-0.4	-5.1	6.2	·	-1.9
COC(=O)CCC(=O)OC1(C)C(=O)C=C2C=C(C3CC3)N(CCc3ccccn3)C=C2C1=O (stereo unspecified)	-20.7	-0.8	4.2	9.0	29.7*	-19.9
COc1ccc(OC)c(/C=N/NC(=O)c2nnn(-c3nonc3N)c2-c2cccs2)c1	-76.9	9.5	-0.5	-3.0	17.3	-50.0
CN1[C@H](Cc2ccccc2)COc2cccc(F)c2S1(=O)=O	-0.2	-0.8	-1.6	-1.7	·	-0.8
CCN1C(=NCCc2ccccn2)N[C@@H](c2cccc(C(F)(F)F)c2)C(C(=O)OC)=C1C	0.1	0.5	3.1	1.5	20.7*	-5.0
Cc1cc(=O)oc2c(CN(CC(C)C)CC(C)C)c(O)ccc12	i	34.8*	0.1	-7.4	·	i
COc1cccc(/C=C/C(=O)OCC(=O)c2ccc(Br)cc2)c1	0.1	-0.1	-1.4	3.6	18.4*	0.7
NC(=O)c1cccc(S(=O)(=O)N2CCCCC2)c1	1.0	-0.6	8.9	4.7	1.4	-1.4
Cc1nc(N)nc(Nc2ccc(C#N)cc2)c1Br	-14.6	-0.5	6.1	-10.1	16.6*	-5.8
SMILES	PLC-beta3 inh	KLK7 zymogen act	DDE Tn7 FP inh	DDE Tn6 FP inh	NRP1-CendR mod	PLCg1 inh
O=c1c2cn[nH]c2nc(SCc2ccccc2F)n1-c1ccc(Br)cc1	-3.5	-0.4	-1.9	-2.0	25.5*	3.7
O=C(NCc1ccccc1)[C@@H]1CCCN1C(=O)[C@H]1CCCN1C(=O)c1cccs1	10.7*	0.3	6.7	-2.9	·	-1.9
CC(C)(C)OC(=O)C[C@@H]1C/C=C\C[C@@H](CC(=O)NCCO)C(=O)NC[C@@H](c2ccccc2)OC1=O	-1.6	0.4	1.7	6.0	18.2*	0.9
O=c1oc(Nc2ccccc2F)nc2ccccc12	-11.2	-0.9	0.3	0.5	36.9*	-10.5
CCCCCCCN1CCC(=O)N([C@H](CO)Cc2ccccc2)CC1	3.5	0.2	9.4	1.9	11.4	-1.2
CCCCCCCCN1C(=O)[C@H](CC(=O)NCCCN2CCCC2=O)C[C@@]2(C(=O)OC)CCCCC=C12	-1.1	0.9	-4.7	5.3	29.2*	0.2
CC(C)C[C@H]1COc2cc(Br)ccc2S(=O)(=O)N1Cc1cn(Cc2ccco2)nn1	2.1	-0.5	0.8	8.8	·	0.2
CC(/C=N/Nc1nnc(C)c(=O)[nH]1)=C\c1ccccc1	-2.6	-0.3	-5.2	2.9	23.9*	-1.6
CCCCCn1nnnc1C1(C)CN(S(C)(=O)=O)CC(=O)N1Cc1ccco1 (stereo unspecified)	1.8	-0.8	-5.9	-1.2	·	-0.9
COc1ccc(NC(=O)Nc2ccc(Br)cn2)cc1OC	3.1	0.6	0.2	0.2	47.3*	4.9
COC(=O)CCC(=O)OC1(C)C(=O)C=C2C=C(C3CC3)N(CCCCO)C=C2C1=O (stereo unspecified)	-24.3	0.5	6.0	8.6	20.8*	-13.9
COc1ccc(Cn2cc(CN3[C@@H](CC(C)C)COc4ccc(Cl)cc4S3(=O)=O)nn2)cc1	2.3	-0.4	-2.5	4.7	·	1.7
CCOc1ccc(C(=O)c2ccc([N+](=O)[O-])cc2Cl)cc1	1.2	0.6	-3.3	5.2	-9.3	8.2
O=C(NCCCN1CCCC(O)C1)c1cc(COc2ccc(F)cc2F)on1 (stereo unspecified)	-18.0	-0.3	-3.0	5.2	39.7*	-8.6
O=[N+]([O-])c1ccc(-n2nnnc2CN2CCOCC2)cc1	3.9	-0.4	0.4	-2.2	9.4	1.0
CCCSc1nc2c(cnn2-c2ccccc2)c(=O)n1N	-7.9	0.3	1.2	5.1	-8.9	0.1
CC(C)C1C(C#N)=C(N)Oc2n[nH]c(-c3ccc4ccccc4c3)c21 (stereo unspecified)	-10.5	0.6	-9.4	1.9	27.2*	-8.1
